Key:
HIV-1 LTR [1] = experiment: HIV-1 LTR-CAT assay in HCT116 WT cells; format: cell-based; settings: Flavopiridol, CR8#13, F07#13 100nM, 9AA 1000nM, 48hrs
How it was run: (§1)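 HIV-1 LTR-CAT plasmid was transfected into HCT116 cells with or without pc-Tat. Six hours later, cells were treated with DMSO or test compound and incubated 48hrs at 37°C in complete DMEM. Dicer-/- extract was used at one tenth the amount of WT extract.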

[2] = tested on: infected ACH2, J1.1, OM10.1, U1 and uninfected CEM, Jurkat T-cells, and U937 cells; experiment: MTT assay on infected and uninfected cells; format: cell-based; settings: 50nM and 10μM
How it was run: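 Cell viability was measured by MTT assay at 50nM and at a high drug level. Uninfected CEM, Jurkat and U937 cells were grown in RPMI 1640 with FBS, L-glutamine and penicillin/streptomycin at 37°C, 5% CO2.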

[3] = cited from earlier work
HIV-1 in T-cells = settings: ref Agbottah et al, 2005; cited from earlier work
HIV-1 in monocytes = settings: ref Agbottah et al, 2005; cited from earlier work
HIV-1 (pNL4.3) = experiment: Reverse transcriptase assay, pNL4.3 electroporated U937 cells; format: cell-based; settings: Flavopiridol 200nM, 48 hours post drug treatment
HIV-1 LTR [4] = experiment: HIV-1 LTR-CAT assay in HCT116 Dicer-/- cells; format: cell-based; settings: HCT116 Dicer-/- compared with HCT116 WT; 100nM; 48hrs
How it was run: as §1

HIV-1 LTR [5] = experiment: ChIP assay on the HIV-1 LTR in TZM-bl cells; format: cell-based; settings: TSA for 7 days
How it was run: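 TZM-bl cells carry an integrated HIV-1 LTR and were grown in DMEM with 10% FBS, 2mM L-glutamine and antibiotics. Cells were treated 7 days with sub-lethal TSA, then switched to complete medium and transfected with TAR-WT or control TAR-D RNA. ChIP was done on day 8 with HDAC-1 and Ago2 antibodies. Precipitated DNA was amplified with 0.1uM HIV-1 LTR primers.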

HIV-1 LTR [6] = experiment: Luciferase assay in TSA treated TZM-bl cells; format: cell-based; settings: TSA treatment
How it was run: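 TZM-bl cells, which carry a stably integrated HIV-1 LTR-luciferase reporter, were treated with TSA for 7 days and then with test compound. Firefly luciferase activity was measured with the BrightGlo Luciferase Assay.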

With `Nc1c2ccccc2nc2ccccc12` [9AA, 9-Aminoacridine] the “Inhibition of Tat-mediated HIV-1 LTR transcription (CAT assay)” value (from here on “Inhibition … (CAT assay)”) (HIV-1 LTR [1]) was “moderate effects”.
For `CC[C@H](CO)Nc1nc(NCc2ccc(-c3ccccn3)cc2)c2ncn(C(C)C)c2n1` [CR8], the “Cell killing of uninfected cells (MTT assay)” value [2] is listed as “some cell killing of uninfected cells” and the “Potency relative to Cyc202” value [3] is listed as “roughly 25 times”.
In the case of `CC[C@H](CO)Nc1nc(NCc2ccccc2)c2ncn(C(C)C)c2n1` [Cyc202, R-roscovitine], the “Inhibition of HIV-1 in T-cells” value (HIV-1 in T-cells) is listed as “effective inhibitor” and the “Inhibition of HIV-1 in monocytes” value (HIV-1 in monocytes) is listed as “not in monocytes”.
In the case of `CN1CC[C@H](c2c(O)cc(O)c3c(=O)cc(-c4ccccc4Cl)oc23)[C@H](O)C1` [Flavopiridol], the “RT levels in supernatant” value (HIV-1 (pNL4.3)) is reported as “able to decrease RT levels in both cell lines”, the “Inhibition … (CAT assay)” value (HIV-1 LTR [1]) is reported as “inhibited viral transcription significantly better in cells that contained Dicer” and the “Inhibition … (CAT assay)” value (HIV-1 LTR [4]) is reported as “less potent”.
For `CC(/C=C/C(=O)NO)=C\[C@@H](C)C(=O)c1ccc(N(C)C)cc1` [TSA, Trichostatin-A], the “Association of HDAC-1 and Ago2 with the HIV-1 LTR (ChIP)” value (HIV-1 LTR [5]) was “association was lost” and the “Luciferase activity of integrated HIV-1-Luc” value (HIV-1 LTR [6]) was “increased Luciferase activity”.

Reference: PMC2902143 (Journal of RNAi and Gene Silencing : An International …, 2010)
